From ChEMBL document CHEMBL4342410, “Design and Discovery of N-(3-(2-(2-Hydroxyethoxy)-6-morpholinopyridin-4-yl)-4-methylphenyl)-2-(trifluoromethyl)isonicotinamide, a Selective, Efficacious, and Well-Tolerated RAF Inhibitor Targeting RAS Mutant Cancers: The Path to the Clinic” (J Med Chem, 2020)

How the values were obtained:
[1] = Apparent permeability across basolateral to apical side in human Caco2 cells at pH 7.4 by LC/MS/MS analysis; assay type: ADME, cell-based; settings: Caco-2, pH 7.4
[2] = biological target: T1, Discoidin domain-containing receptor 2 (Homo sapiens, UniProt Q16832); test: Binding affinity to wild-type human partial length DDR2 (V555 to E855 residues) expressed in mammalian expression system by Kinomescan method
T1 sequence (Q16832 whole entry): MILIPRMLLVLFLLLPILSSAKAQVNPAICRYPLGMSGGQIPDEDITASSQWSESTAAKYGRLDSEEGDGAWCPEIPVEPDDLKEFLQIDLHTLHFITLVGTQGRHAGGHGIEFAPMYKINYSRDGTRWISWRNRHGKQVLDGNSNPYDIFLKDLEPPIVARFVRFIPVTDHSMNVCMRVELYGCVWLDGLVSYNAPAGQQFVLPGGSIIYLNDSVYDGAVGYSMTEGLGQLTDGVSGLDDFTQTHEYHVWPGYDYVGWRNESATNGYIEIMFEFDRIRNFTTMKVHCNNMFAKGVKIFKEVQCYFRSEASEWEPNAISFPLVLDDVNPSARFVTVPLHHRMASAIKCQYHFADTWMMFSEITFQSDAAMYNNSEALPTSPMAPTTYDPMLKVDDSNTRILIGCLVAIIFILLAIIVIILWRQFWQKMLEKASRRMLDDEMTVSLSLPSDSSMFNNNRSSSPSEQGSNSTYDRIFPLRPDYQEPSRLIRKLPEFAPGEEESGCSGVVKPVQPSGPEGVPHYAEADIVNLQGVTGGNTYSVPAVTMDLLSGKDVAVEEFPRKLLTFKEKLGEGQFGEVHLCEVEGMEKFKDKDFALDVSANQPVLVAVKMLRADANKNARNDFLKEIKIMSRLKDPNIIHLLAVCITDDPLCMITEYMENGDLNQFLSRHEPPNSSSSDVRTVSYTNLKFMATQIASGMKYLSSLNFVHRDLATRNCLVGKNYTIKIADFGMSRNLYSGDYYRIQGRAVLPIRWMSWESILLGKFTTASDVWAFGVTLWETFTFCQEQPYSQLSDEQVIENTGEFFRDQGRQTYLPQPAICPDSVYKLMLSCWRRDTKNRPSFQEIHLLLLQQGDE

[3] = Time of last measurable concentration in nude rat xenografted with human Calu6 cells harboring KRAS Q61K mutant at 75 mg/kg, po administered daily for 18 days starting from day 13 post tumor implantation and measured on day 31; assay type: ADME, organism-based; settings: in vivo, 432 h
Summary of the method: (§1)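 Calu-6 xenograft nude rats were dosed orally once daily at 15, 35, 75 or 150 mg/kg from day 13 after implantation to day 31. Plasma was collected after the last dose on day 31, drug concentrations were measured, and PK parameters including AUC were calculated for each dose.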

Calu-6 [4] = test: Antitumor activity against human Calu6 cells harboring KRAS Q61K mutant xenografted in nude rat assessed as tumor regression at 75 mg/kg, po administered daily for 18 days starting from day 13 post tumor implantation and measured on day 31 relative to control; assay type: functional
Summary of the method: (§2)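 Nude rats bearing Calu-6 (KRAS Q61K) human NSCLC xenografts received vehicle or drug p.o. daily at 15, 35, 75 or 150 mg/kg. Dosing began 13 days after tumor implantation and ran to day 31, i.e. 18 days of treatment. Tumor volumes were read out as %T/C or % regression versus vehicle on day 31. Body weight was also tracked.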

[5] = biological target: T2, Discoidin domain-containing receptor 2 (Homo sapiens) (UniProt Q16832); test: Binding affinity to wild-type human partial length DDR2 (V555 to E855 residues) expressed in mammalian expression system at 1 uM by Kinomescan method relative to control
T2 sequence (whole entry): T1 sequence (Q16832 whole entry)
Summary of the method: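 KINOMEscan competition binding panel of about 456 kinases, compound tested at 1 μM. Activity is given as % of control = [(test signal − positive control signal)/(negative control signal − positive control signal)] × 100.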

[6] = Tmax in nude rat xenografted with human Calu6 cells harboring KRAS Q61K mutant at 150 mg/kg, po administered daily for 18 days starting from day 13 post tumor implantation and measured on day 31; assay type: ADME, organism-based; settings: in vivo; summary of the method: as §1
[7] = biological target: RAF proto-oncogene serine/threonine-protein kinase (Homo sapiens, UniProt P04049); test: Inhibition of CRAF in human Calu6 cells assessed as reduction MEK phosphorylation measured after 1 hr by sandwich ELISA; assay type: cell-based
Chain of RAF proto-oncogene serine/threonine-protein kinase (P04049 whole entry): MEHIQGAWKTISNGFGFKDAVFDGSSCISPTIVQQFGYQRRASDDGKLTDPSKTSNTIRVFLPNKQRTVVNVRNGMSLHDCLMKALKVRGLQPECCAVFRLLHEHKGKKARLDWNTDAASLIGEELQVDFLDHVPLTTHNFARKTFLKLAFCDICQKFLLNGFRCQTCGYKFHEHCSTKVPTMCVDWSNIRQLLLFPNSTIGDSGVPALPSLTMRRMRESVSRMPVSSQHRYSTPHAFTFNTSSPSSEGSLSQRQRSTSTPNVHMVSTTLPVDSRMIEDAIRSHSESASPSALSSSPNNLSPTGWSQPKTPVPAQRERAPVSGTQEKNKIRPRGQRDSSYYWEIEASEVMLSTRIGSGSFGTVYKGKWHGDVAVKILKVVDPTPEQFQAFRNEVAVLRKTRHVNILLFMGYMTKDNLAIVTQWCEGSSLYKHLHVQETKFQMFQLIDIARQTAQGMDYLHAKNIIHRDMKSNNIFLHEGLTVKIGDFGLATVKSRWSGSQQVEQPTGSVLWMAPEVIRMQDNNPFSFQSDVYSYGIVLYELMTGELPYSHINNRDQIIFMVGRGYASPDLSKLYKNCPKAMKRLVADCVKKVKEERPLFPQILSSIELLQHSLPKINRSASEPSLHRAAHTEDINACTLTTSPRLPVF

[8] = Time of last measurable concentration in nude rat xenografted with human Calu6 cells harboring KRAS Q61K mutant at 35 mg/kg, po administered daily for 18 days starting from day 13 post tumor implantation and measured on day 31; assay type: ADME, organism-based; settings: in vivo, 432 h; summary of the method: as §1
[9] = Protein binding in human plasma; assay type: ADME, cell-free; settings: read-out: PPB (converted)
Rattus norvegicus = test: In vivo inhibition of CRAF in po dosed nude rat xenografted with human Calu6 cells harboring KRAS Q61K mutant assessed as reduction in tumor MEK phosphorylation administered as single dose measured after 1 to 48 hrs by sandwich ELISA; assay type: functional, organism-based
Summary of the method: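 Calu-6 (KRAS Q61K) xenograft-bearing nude rats were given a single oral dose of 15, 35, 75 or 150 mg/kg. Tumor and blood were sampled at 1, 4, 7, 24 and 48 h post-dose. Tumor pMEK was quantified by MSD immunoassay and expressed as percent pMEK. Free plasma exposure was determined in parallel.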

[10] = test system: Serine/threonine-protein kinase B-raf (Homo sapiens), P15056 [V600E]; test: Binding affinity to human partial length BRAF V600E mutant (S429 to E741 residues) expressed in mammalian expression system at 1 uM by Kinomescan method relative to control
Chain of Serine/threonine-protein kinase B-raf (Homo sapiens), P15056 [V600E] (P15056 whole entry V600E, the tested form may be a part): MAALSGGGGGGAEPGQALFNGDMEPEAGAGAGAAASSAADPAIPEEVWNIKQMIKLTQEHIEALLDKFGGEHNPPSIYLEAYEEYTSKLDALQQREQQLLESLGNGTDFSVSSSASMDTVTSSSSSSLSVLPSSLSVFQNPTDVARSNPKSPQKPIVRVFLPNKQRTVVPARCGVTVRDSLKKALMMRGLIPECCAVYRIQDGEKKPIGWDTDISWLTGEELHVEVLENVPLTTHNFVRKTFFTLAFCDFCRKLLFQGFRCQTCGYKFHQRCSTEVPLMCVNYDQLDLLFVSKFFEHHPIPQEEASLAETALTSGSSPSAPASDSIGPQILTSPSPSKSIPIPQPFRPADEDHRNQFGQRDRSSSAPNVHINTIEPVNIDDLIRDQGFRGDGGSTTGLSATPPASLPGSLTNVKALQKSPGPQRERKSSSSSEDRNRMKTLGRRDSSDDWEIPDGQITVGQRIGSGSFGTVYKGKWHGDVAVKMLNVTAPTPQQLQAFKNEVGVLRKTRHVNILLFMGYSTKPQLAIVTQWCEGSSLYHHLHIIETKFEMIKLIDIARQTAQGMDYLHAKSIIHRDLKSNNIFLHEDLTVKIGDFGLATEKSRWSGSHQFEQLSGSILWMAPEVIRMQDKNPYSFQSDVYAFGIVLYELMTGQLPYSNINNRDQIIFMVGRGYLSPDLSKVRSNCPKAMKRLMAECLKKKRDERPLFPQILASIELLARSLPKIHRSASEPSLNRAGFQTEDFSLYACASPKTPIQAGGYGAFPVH

[11] = Oral bioavailability in mouse at 4 mg/kg; assay type: ADME, organism-based; settings: in vivo
[12] = Cmax in mouse at 4 mg/kg, po; assay type: ADME, organism-based; set-up: dose 4 mg/kg, route oral; settings: in vivo
Calu-6 [13] = test: Antitumor activity against human Calu6 cells harboring KRAS Q61K mutant xenografted in nude rat assessed as tumor growth at 15 mg/kg, po administered daily for 18 days starting from day 13 post tumor implantation and measured on day 31 relative to control; assay type: functional; summary of the method: as §2

For Cc1ccc(NC(=O)c2ccnc(C(F)(F)F)c2)cc1-c1cc(OCCO)nc(N2CCOCC2)c1 [NAPORAFENIB], the Papp B→A [1] was 19 ×10⁻⁶ cm/s, the Kd [2] was 0.01 µM and the Tlast [3] was 24 h. The Activity (Calu-6 [4]) was 21%, the Activity [5] was 84% and the Tmax [6] was 5.5 h. It also gave an EC50 [7] of 0.014 to 0.05 µM, a Tlast [8] of 24 h and a fraction unbound [9] of 0.02. For the same compound, the inhibition (Rattus norvegicus) was “Dose-dependent effect”, the Activity [10] was greater than 98% and the bioavailability [11] was 65%. For the same compound, the Cmax [12] was 1600 nM and the T/C (Calu-6 [13]) was 29%.
